Measured values reported in PMC3149845 (The Journal of neuroscience : the official journal of the …, 2011).
Where a chain is given by its changes, count along the chain named. “Also recorded” adds a separate entry of the source. Peptide text beside a SMILES is read from it.

Assays:
hTas1R2/smTas1R3 = target: T1, hTas1R2/smTas1R3 (Homo sapiens, UniProt Q8TE23); experiment: Ca2+ mobilization, mismatched receptor; type: cell-based, human/squirrel monkey; settings: aspartame 10mM, neotame 1mM, sucralose 2 mM, D-tryptophan 5mM, sucrose 150mM; vs control / wild type human receptor
T1 sequence (Q8TE23 20-839): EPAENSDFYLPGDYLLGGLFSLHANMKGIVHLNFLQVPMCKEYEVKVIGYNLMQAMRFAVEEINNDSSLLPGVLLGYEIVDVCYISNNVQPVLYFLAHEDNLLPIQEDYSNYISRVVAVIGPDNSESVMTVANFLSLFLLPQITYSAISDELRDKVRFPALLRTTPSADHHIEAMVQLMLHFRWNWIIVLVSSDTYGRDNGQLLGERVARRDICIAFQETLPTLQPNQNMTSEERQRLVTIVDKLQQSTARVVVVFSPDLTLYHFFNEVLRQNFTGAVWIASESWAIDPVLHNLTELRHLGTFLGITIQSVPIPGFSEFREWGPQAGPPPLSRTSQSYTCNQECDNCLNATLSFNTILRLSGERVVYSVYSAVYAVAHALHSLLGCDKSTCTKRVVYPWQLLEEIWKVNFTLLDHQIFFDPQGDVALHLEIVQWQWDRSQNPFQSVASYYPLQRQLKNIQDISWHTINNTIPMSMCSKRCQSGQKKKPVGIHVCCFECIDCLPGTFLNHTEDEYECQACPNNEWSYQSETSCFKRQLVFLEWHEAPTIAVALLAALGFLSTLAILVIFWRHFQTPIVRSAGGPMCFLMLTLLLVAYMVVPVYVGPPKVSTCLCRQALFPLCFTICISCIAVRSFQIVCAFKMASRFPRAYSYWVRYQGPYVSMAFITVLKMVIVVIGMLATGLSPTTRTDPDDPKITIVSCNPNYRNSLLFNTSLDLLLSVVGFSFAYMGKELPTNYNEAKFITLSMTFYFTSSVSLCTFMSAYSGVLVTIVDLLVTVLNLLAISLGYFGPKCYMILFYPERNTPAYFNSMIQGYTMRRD
How it was run: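 Transfected HEK293E cells (50,000/well; 0.06 μg Tas1R plasmid and 0.06 μg Gα16-gust44 per well) were medium-changed at 20 h, then loaded after 24 h with 3 μM Fluo-4 AM in HBSS/20 mM HEPES for 1 h. Tastant added 30 s into scan; fluorescence (ex 488/em 525 nm) read every 2 s for 150 s. ΔF/F normalized to the hTas1R2/hTas1R3 sucralose response; three independent experiments; unpaired t test.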

hTas1R2:S40T+hTas1R3 = target: T2, hTas1R2:S40T+hTas1R3 (Homo sapiens, UniProt Q8TE23, S40T); experiment: Ca2+ mobilization, mutated human receptor; type: cell-based; settings: aspartame 10mM, neotame 1mM, sucralose 2 mM; compared with hTas1R2/hTas1R3
T2 sequence (Q8TE23 20-839 S40T): T1 sequence (Q8TE23 20-839) with S21T
T2 sequence (Q7RTX0 21-852 partner): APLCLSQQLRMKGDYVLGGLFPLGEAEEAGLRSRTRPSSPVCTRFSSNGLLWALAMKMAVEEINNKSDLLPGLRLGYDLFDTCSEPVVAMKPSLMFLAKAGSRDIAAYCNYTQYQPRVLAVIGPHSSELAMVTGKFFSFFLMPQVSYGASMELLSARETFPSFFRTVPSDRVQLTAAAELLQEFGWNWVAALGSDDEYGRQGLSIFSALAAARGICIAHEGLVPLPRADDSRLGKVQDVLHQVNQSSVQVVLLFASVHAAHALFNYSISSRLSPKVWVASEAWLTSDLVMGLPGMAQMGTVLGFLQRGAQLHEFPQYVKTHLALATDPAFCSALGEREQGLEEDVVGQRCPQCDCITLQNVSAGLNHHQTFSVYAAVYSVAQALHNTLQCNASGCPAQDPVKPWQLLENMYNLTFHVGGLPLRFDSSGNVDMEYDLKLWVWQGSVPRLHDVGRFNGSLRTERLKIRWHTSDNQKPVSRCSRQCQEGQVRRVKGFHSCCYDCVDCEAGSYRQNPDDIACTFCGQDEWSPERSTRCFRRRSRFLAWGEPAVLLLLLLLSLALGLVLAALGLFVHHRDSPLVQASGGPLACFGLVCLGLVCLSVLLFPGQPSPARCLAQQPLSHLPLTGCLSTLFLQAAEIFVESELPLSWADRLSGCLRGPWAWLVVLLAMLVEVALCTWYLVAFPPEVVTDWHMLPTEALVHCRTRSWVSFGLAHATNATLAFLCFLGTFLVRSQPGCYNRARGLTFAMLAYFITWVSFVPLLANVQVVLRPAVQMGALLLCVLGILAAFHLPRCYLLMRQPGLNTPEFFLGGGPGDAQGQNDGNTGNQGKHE
How it was run: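 HEK293E cells grown at 37°C in Opti-MEM with 5% FBS and seeded at 50,000/well. Cells co-lipofected with Tas1R plasmids and Gα16-gust44 (0.06 μg each per well); medium changed at 20 h, assayed 24 h later. Cells loaded 1 h with Fluo-4 AM in HEPES-buffered HBSS. Tastant added at 30 s; fluorescence (ex 488/em 525 nm) read every 2 s for 150 s more. ΔF/F normalised to human receptor maximal sucralose response; mean ± SEM, three independent experiments.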

| SMILES | calcium response to sweetener (hTas1R2/smTas1R3) | calcium response to sweetener (hTas1R2:S40T+hTas1R3) |
| --- | --- | --- |
| COC(=O)[C@H](Cc1ccccc1)NC(=O)[C@@H](N)CC(=O)O [aspartame, L-α-aspartly-L-phenylalanine methyl ester] (H-Asp-Phe-OMe) | able to respond; also recorded: reduced responses | abolished |
| COC(=O)[C@H](Cc1ccccc1)NC(=O)[C@H](CC(=O)O)NCCC(C)(C)C [neotame] | able to respond | did not affect significantly |
| OC[C@H]1O[C@H](O[C@]2(CCl)O[C@H](CCl)[C@@H](O)[C@@H]2O)[C@H](O)[C@@H](O)[C@H]1Cl [sucralose] | reduced responses | significantly reduced |
